In ChEMBL document CHEMBL5346884, “Discovery, synthesis and mechanism study of 2,3,5-substituted [1,2,4]-thiadiazoles as covalent inhibitors targeting 3C-Like protease of SARS-CoV-2” (Eur J Med Chem, 2023):

Legend:
[1] = molecular target: T1, Replicase polyprotein 1ab (Severe acute respiratory syndrome coronavirus 2, UniProt P0DTD1); experiment: Inhibition of full-length recombinant SARS-CoV-2 3CL protease expressed in Escherichia coli BL21 (DE3) cells using fluorogenic MCA-AVLQSGFR-Lys (Dnp)-Lys-NH2 substrate preincubated for 10 mins followed by substrate addition measured for 3.5 mins by FRET assay
[2] = molecular target: T1, Replicase polyprotein 1ab; experiment: Binding affinity to CM5 chip-immobilised full-length recombinant SARS-CoV-2 3CL protease expressed in Escherichia coli BL21 (DE3) cells assessed as dissociation constant by SPR analysis
Method in brief: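 SPR at 25 °C in HBS-EP (10 mM HEPES pH 7.4, 150 mM NaCl, 3.0 mM EDTA, 0.05% Tween-20) with 5% DMSO. Protease immobilised at 8000–10000 RU. Compounds were run as an eight-concentration series, with 240 s association and 200 s dissociation. Surface washed with 50% DMSO each cycle.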

[3] = molecular target: T1, Replicase polyprotein 1ab; experiment: Inhibition of full-length recombinant SARS-CoV-2 3CL protease expressed in Escherichia coli BL21 (DE3) cells using fluorogenic MCA-AVLQSGFR-Lys (Dnp)-Lys-NH2 substrate preincubated for 10 mins followed by substrate addition measured immediately by FRET assay
Method in brief: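 FRET assay: 50 nM protease (final) in 50 mM Tris–HCl pH 7.3, 1 mM EDTA, with serially diluted compound. Compound–enzyme preincubation was 10 min in the standard assay, and 0, 5, 10 or 20 min in the time-dependence test. Substrate added at 10 μM final. Fluorescence (ex 320/em 405 nm) read every 35 s for 3.5 min. Initial rates normalised to DMSO control.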

[4] = molecular target: T1, Replicase polyprotein 1ab; experiment: Inhibition of full-length recombinant SARS-CoV-2 3CL protease expressed in Escherichia coli BL21 (DE3) cells using fluorogenic MCA-AVLQSGFR-Lys (Dnp)-Lys-NH2 substrate preincubated for 10 mins followed by substrate addition measured after 5 mins by FRET assay
[5] = molecular target: T1, Replicase polyprotein 1ab; experiment: Inhibition of full-length recombinant SARS-CoV-2 3CL protease expressed in Escherichia coli BL21 (DE3) cells using fluorogenic MCA-AVLQSGFR-Lys (Dnp)-Lys-NH2 substrate preincubated for 10 mins followed by substrate addition measured after 10 mins by FRET assay
[6] = molecular target: T1, Replicase polyprotein 1ab; experiment: Inhibition of full-length recombinant SARS-CoV-2 3CL protease expressed in Escherichia coli BL21 (DE3) cells using fluorogenic MCA-AVLQSGFR-Lys (Dnp)-Lys-NH2 substrate preincubated for 10 mins followed by substrate addition measured after 20 mins by FRET assay
[7] = molecular target: Replicase polyprotein 1ab (Severe acute respiratory syndrome coronavirus 2) (UniProt P0DTD1); experiment: Binding affinity to full-length recombinant SARS-CoV-2 3CL protease expressed in Escherichia coli BL21 (DE3) cells assessed as Gibbs free energy change by MM-GBSA method
[8] = molecular target: T1, Replicase polyprotein 1ab; experiment: Inhibition of SARS-CoV-2 PLpro using RLRGG-AMC substrate preincubated for 30 mins followed by substrate addition measured for 5 mins by fluorescence based assay
Method in brief: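 PLpro at 50 nM with serially diluted compound in 50 mM HEPES pH 7.5, 0.1 mg/mL BSA, incubated 30 min. RLRGG-AMC added to 20 μM final. Fluorescence (ex 360/em 460 nm) read every 1 min for 5 min. Rates compared with DMSO control.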

Chymotrypsin = Chymotrypsin (Homo sapiens, UniProt Q99895+P17538+P40313+Q6GPI1); experiment: Inhibition of chymotrypsin (unknown origin) using N-succinyl-AAPF-AMC as substrate preincubated for 10 mins followed by substrate addition measured for 10 mins by fluorescence based assay; assay type: protein assay
Method in brief: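 Chymotrypsin at 5 nM final with serially diluted compound in PBS pH 7.4, incubated 10 min. N-succinyl-AAPF-AMC added at 10 μM final. Fluorescence (ex 380/em 460 nm) read every 1 min for 10 min. Rates relative to DMSO.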

Cathepsin B = Cathepsin B (Homo sapiens, UniProt P07858); experiment: Inhibition of human Cathepsin B using Z-RR-AMC as substrate preincubated for 30 mins followed by substrate addition measured for 10 mins by FRET assay
Method in brief: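 Cathepsin B (0.25 units) with compound in 20 mM sodium acetate pH 5.5, 1 mM EDTA, 2 mM DTT, incubated 30 min at ambient temperature. Z-RR-AMC added at 1 μM final. Fluorescence (ex 340/em 440 nm) read every 1 min for 10 min. Rates relative to DMSO.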

Procathepsin L = Procathepsin L (Homo sapiens, UniProt P07711); experiment: Inhibition of human Cathepsin L using Z-VVR-AMC as substrate measured for 10 mins by fluorescence based assay
SARS-CoV-2 = experiment: Antiviral activity against SARS-CoV-2 infected in African green monkey Vero E6 cells assessed as reduction in viral replication incubated for 24 hrs by qRT-PCR analysis; assay type: functional, organism-based; conditions: Severe acute respiratory syndrome coronavirus 2, Vero C1008, 24 h
Vero C1008 = experiment: Cytotoxicity against African green monkey Vero E6 cells incubated for 24 hrs by WST-8 assay; assay type: toxicity, cell-based; conditions: chlorocebus sabaeus, vero c1008, 24 h
Method in brief: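 Vero E6 cells grown in DMEM with 10% FBS at 37 °C, 5% CO₂. Compounds tested as 2-fold dilutions, 9 concentrations, in DMEM with 2% FBS, triplicate per concentration, for 24 h. WST-8 added and absorbance read at 450 nm after 0.5–1 h. Viability expressed relative to DMSO control.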

Sequence of Procathepsin L (P07711 whole entry): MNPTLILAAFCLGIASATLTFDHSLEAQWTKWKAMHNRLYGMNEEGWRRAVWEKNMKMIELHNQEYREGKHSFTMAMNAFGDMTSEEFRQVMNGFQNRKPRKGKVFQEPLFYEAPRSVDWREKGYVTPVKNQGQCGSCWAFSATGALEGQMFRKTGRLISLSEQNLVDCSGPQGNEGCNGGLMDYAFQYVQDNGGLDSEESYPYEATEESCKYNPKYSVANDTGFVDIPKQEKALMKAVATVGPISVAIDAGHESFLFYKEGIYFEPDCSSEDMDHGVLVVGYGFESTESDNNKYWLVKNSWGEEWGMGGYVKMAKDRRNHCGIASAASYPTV

SMILES: C/N=c1\nc(-c2ccc(Cl)cc2)n(-c2ccccc2)s1
- IC50 [1]: 136 nM

SMILES: C/N=c1\nc(-c2ccc(OC)cc2)n(-c2ccc(F)cc2)s1
- IC50 [1]: 373 nM

SMILES: C/N=c1\nc(-c2ccccc2)n(-c2ccccc2)s1
- IC50 [1]: 193 nM
- Kd [2]: 798 nM
- IC50 [3]: 409 nM
- IC50 [4]: 302 nM
- IC50 [5]: 206 nM
- IC50 [6]: 191 nM
- deltaG [7]: -13.9 kcal/mol
- IC50 [8]: 655 nM
- IC50 (Chymotrypsin): > 100000 nM
- IC50 (Cathepsin B): > 50000 nM
- IC50 (Procathepsin L): > 100000 nM

SMILES: c1ccc(-c2n/c(=N\C3CC3)sn2-c2ccccc2)cc1
- IC50 [1]: 143 nM

SMILES: CCOc1ccc(-c2n/c(=N\C)sn2-c2ccc(F)cc2)cc1
- IC50 [1]: 462 nM
- EC50 (SARS-CoV-2): 14800 nM
- CC50 (Vero C1008): > 100000 nM

SMILES: C/N=c1\nc(-c2ccc(OC)cc2)n(-c2ccccc2)s1
- IC50 [1]: 165 nM

SMILES: C/N=c1\nc(-c2ccc(F)cc2)n(-c2ccccc2)s1
- IC50 [1]: 118 nM
- IC50 [8]: 448 nM
- IC50 (Chymotrypsin): > 100000 nM
- IC50 (Cathepsin B): > 50000 nM
- IC50 (Procathepsin L): > 100000 nM
- EC50 (SARS-CoV-2): 7250 nM
- CC50 (Vero C1008): > 100000 nM

SMILES: FC1(F)CC(/N=c2\nc(-c3ccccc3)n(-c3ccccc3)s2)C1
- IC50 [1]: 323 nM

SMILES: C/N=c1\nc(-c2ccccc2)n(-c2ccc(F)cc2)s1
- IC50 [1]: 124 nM

SMILES: C/N=c1\nc(-c2ccc(OC)cc2)n(-c2cc(F)c(F)c(F)c2)s1
- IC50 [1]: 582 nM
- EC50 (SARS-CoV-2): 9340 nM
- CC50 (Vero C1008): > 100000 nM

SMILES: CN=C(S)N=C(Nc1ccccc1)c1ccccc1
- IC50 [1]: 40000 nM
- deltaG [7]: -11.4 kcal/mol
